Reference: PMC12694607 (RSC Chemical Biology, 2025)
≈ marks a conversion by molar mass, not a printed value. Non-standard residues stand in square brackets, D forms with d. Residues, ends and D or L forms follow the SMILES beside them. *: point of attachment. FITC = O=C1OC2(c3ccc(O)cc3Oc3cc(O)ccc32)c2ccc(NC(=S)*)cc21; Pra = C#CC[C@H](N)C(=O)O; βAla = NCCC(=O)O

Experiment: Dynamic light scattering
Type: physicochemical
Settings: PBS with 1% DMSO
How it was run: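 Salicylaldehyde-tagged peptide and its alkyne precursor were dissolved in DMSO at several concentrations, then diluted 1:100 into PBS. Final samples were 5 µM, 125 nM and 10 nM in PBS (+1% DMSO). Aggregation was assessed by dynamic light scattering.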

## C#CC[C@H](NC(=O)[C@H](Cc1ccccc1)NC(=O)CCNC(=S)Nc1ccc2c(c1)C(=O)OC21c2ccc(O)cc2Oc2cc(O)ccc21)C(=O)N[C@@H](C)C(=O)N[C@@H](CC(C)C)C(=O)N[C@@H](CC(=O)O)C(=O)N[C@@H](Cc1c[nH]c2ccccc12)C(=O)N[C@@H](CO)C(=O)N[C@@H](Cc1c[nH]c2ccccc12)C(=O)N[C@@H](CC(C)C)C(=O)N[C@@H](CCC(N)=O)C(=O)N[C@H](C(=O)N[C@@H](CCC(=O)O)C(N)=O)[C@@H](C)O [Compound 6] ({FITC-βAla}-F[Pra]ALDWSWLQTE-NH2)
  solubility kinetic: 0.125 µM (≈ 0.244 µg/mL)
